From ChEMBL document CHEMBL6134784, “Furoxan-piplartine hybrids as effective NO donors and ROS inducers in PC3 cancer cells: design, synthesis, and biological evaluation” (RSC Med Chem, 2024)
Active and inactive are the calls of the source. The rule behind the calls is not given here.

Legend:
PC-3 [1] = assay: Cytotoxicity against human PC-3 cells assessed as reduction in cell viability measured after 48 hrs by CCK-8 assay; assay type: functional, cell-based; conditions: PC-3, 48 h
How it was run: (§1)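 CCK-8 viability: cells grown in RPMI-1640 with 10% FBS, 1×10^4 per well, attached 24 h, then medium replaced with fresh medium containing a range of compound concentrations for 48 h at 37 °C, 5% CO2. CCK-8 added 3 h, absorbance 450 nm; vehicle control set as 100%. IC50 by nonlinear regression, mean ± SD, at least two experiments in triplicate.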

[2] = Cytotoxicity against human MCF-10A cells assessed as reduction in cell viability measured after 48 hrs by CCK-8 assay; assay type: toxicity, cell-based; how it was run: as §1
OVCAR-3 = assay: Cytotoxicity against human OVCAR-3 cells assessed as reduction in cell viability measured after 48 hrs by CCK-8 assay; assay type: functional, cell-based; conditions: OVCAR-3, 48 h; how it was run: as §1
MCF7 = assay: Cytotoxicity against human MCF7 cells assessed as reduction in cell viability measured after 48 hrs by CCK-8 assay; assay type: functional, cell-based; conditions: MCF7, 48 h; how it was run: as §1
[3] = Selectivity index, ratio of IC50 for cytotoxicity against human PNT2 cells to IC50 for cytotoxicity against human PC-3 cells; assay type: toxicity, cell-based; conditions: PNT2 cells versus PC-3 cells, read-out: Ratio IC50
How it was run: (§2)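 CCK-8 was added for 3 h and A450 read, with vehicle set as 100% viability. IC50 was fitted by nonlinear regression from ≥2 experiments in triplicate. SI = normal-cell IC50 divided by the matched cancer-cell IC50.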

PC-3 [4] = assay: Induction of nitric oxide production in human PC-3 cells assessed as nitrite level at 100 uM measured after 12 to 48 hrs by Griess assay; assay type: functional; conditions: time 12-48 hrs
How it was run: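 PC3 cells were seeded at 1×10^4 per well and grown 24 h, then moved to serum-free RPMI with 100 μM compound for 12, 24 or 48 h at 37 °C. Supernatant was mixed with 1% sulfanilamide in 2.5% H3PO4 (10 min, dark), then 0.1% NED (10 min, 37 °C), and A540 was read. Nitrite was calculated from a NaNO2 curve (0–100 μM). Controls were DMSO and SNP 100 μM. Data from ≥3 independent experiments in triplicate, mean ± SD.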

[5] = Selectivity index, ratio of IC50 for cytotoxicity against human MCF-10A cells to IC50 for cytotoxicity against human MCF7 cells; assay type: toxicity, cell-based; conditions: MCF-10A cells versus MCF7 cells, read-out: Ratio IC50; how it was run: as §2
[6] = Cytotoxicity against human PNT2 cells assessed as reduction in cell viability measured after 48 hrs by CCK-8 assay; assay type: toxicity, cell-based; how it was run: as §1
PC-3 [7] = assay: Cytotoxicity against human PC-3 cells assessed as reduction in cell viability at 0.24 uM measured after 24 hrs by SRB assay; assay type: functional, cell-based
How it was run: (§3)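 SRB assay: PC3 seeded 1×10^4 per well, after 24 h exposed 24 h at 37 °C, 5% CO2 with or without 1 mM N-acetyl-L-cysteine; vehicle 0.1% DMSO. Fixed with 15% TCA at 4 °C for 1 h, dried, stained 0.4% sulforhodamine B, dye solubilized in 10 mM Tris, absorbance 540 nm; ANOVA/Tukey.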

PC-3 [8] = assay: Cytotoxicity against human PC-3 cells assessed as reduction in cell viability at 0.24 uM measured after 24 hrs in presence of antioxidant N-acetyl-L-cysteine by SRB assay; assay type: functional, cell-based; how it was run: as §3
PC-3 [9] = assay: Cytotoxicity against human PC-3 cells assessed as reduction in cell viability at 0.05 uM measured after 24 hrs in presence of antioxidant N-acetyl-L-cysteine by SRB assay; assay type: functional, cell-based; how it was run: as §3
PC-3 [10] = assay: Cytotoxicity against human PC-3 cells assessed as reduction in cell viability at 0.05 uM measured after 24 hrs by SRB assay; assay type: functional, cell-based; how it was run: as §3

Row | Compound | IC50 (PC-3 [1]) | IC50 at 48 h [2] | IC50 (OVCAR-3) | IC50 (MCF7) | selectivity ratio [3] | Activity (PC-3 [4]) | selectivity ratio [5] | IC50 at 48 h [6] | Activity (PC-3 [7]) | Activity (PC-3 [8]) | Activity (PC-3 [9]) | Activity (PC-3 [10])
1 | O=S(=O)(c1ccccc1)c1c(OCCCCCCO)no[n+]1[O-] | 3.8 µM | 1.7 µM | 2.2 µM | 2 µM | 3.4 | 3.2 µM | 0.9 | 12.9 µM |  |  |  | 
2 | COc1cc(/C=C/C(=O)N2CCC=CC2=O)cc(OC)c1OCCCCCCOc1no[n+]([O-])c1S(=O)(=O)c1ccccc1 | 0.13 µM | 3.6 µM | 0.3 µM | 1.1 µM | 26.2 | 23.5 µM | 3.1 | 3.3 µM |  |  |  | 
3 | O=S(=O)(c1ccccc1)c1c(OCCCO)no[n+]1[O-] | 7.2 µM | 1.8 µM | 3.3 µM | 2.1 µM | 0.3 | 3.2 µM | 0.9 | 1.9 µM | Active | inactive |  | 
4 | O=S(=O)(c1ccccc1)c1c(OCCCCCCCCCCCCO)no[n+]1[O-] | 0.13 µM | 14.8 µM | 0.04 µM | 4.3 µM | 137 | 3.2 µM | 3.4 | 17.6 µM |  |  | inactive | Active
5 | COc1cc(/C=C/C(=O)N2CCC=CC2=O)cc(OC)c1OC [PIPLARTINE] | 5.6 µM | 5.3 µM | 3.5 µM | 5.4 µM | 1.5 |  | 1 | 8.5 µM |  |  |  | 
